Compound activity: PubChem BioAssay, several laboratories
A selection: hits, their analogues and other compounds. The true share with any hit is near 0.73%.
Cardiac RTF inh: cardiac RTF calcium desensitization. IANBD-labeled cardiac RTF, Ca2+ fluorescence. inhibition, % at 7.15 µM. actives 0.12% (n = 340,000);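 active = inhibition above the mean inhibition of all tested compounds plus 3 SD, cut at about 17% in these data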;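 note: assay run at fixed EC70 calcium of 1.6 mM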
cardiac RTF act: increases calcium sensitivity of human cardiac regulated thin filaments | activation, % at 7.2 µM | AID 493008 | IANBD-labeled TnC RTF fluorescence at EC20 calcium; 0% EC20 calcium, 100% full calcium | P19429+P45379 | actives 0.24% (n = 340,000);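 active = activation above the mean over all tested compounds plus 3 SD, cut at about 30% in these data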;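 note: rise in fluorescence read as greater calcium sensitivity of cardiac thin filaments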
DDE Tn7 FP inh: inhibitors of Tn7 peptide binding to human fibrin DD(E); P02675; FP displacement of FITC-Tn7 peptide from fibrin DD(E); 0% = median of compound wells per plate; inhibition, % at 8.3 µM; actives 0.13% (n = 370,000); AID 720508;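 active = inhibition above the mean of compounds falling within the control limits plus 3 SD of them, cut at about 14% in these data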;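 note: 0% = plate median of compound wells and 100% = 10 µM Aha-Tn7 peptide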
Target sequence (P02675 whole entry, looked up): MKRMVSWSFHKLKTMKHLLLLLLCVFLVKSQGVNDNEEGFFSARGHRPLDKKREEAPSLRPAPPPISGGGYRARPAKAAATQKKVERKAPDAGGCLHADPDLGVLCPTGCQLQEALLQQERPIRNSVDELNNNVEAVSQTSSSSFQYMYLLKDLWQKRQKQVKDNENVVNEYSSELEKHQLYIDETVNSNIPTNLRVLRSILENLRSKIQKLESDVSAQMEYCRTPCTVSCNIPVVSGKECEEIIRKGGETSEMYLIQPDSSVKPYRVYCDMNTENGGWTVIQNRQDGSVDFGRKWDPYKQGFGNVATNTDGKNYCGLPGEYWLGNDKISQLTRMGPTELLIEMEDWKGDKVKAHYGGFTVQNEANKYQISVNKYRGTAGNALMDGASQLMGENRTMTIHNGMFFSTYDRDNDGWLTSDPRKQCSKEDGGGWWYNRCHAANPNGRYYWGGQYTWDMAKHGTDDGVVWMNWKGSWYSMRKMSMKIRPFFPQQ
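Measure: % inhibition scaled between sample-field median and high-control FP; Test system: human fibrin DD(E); Quantity: 2 µM final DD(E) protein; Doses: one dose, 8.3 µM nominal; Schedule: compound with protein 10 min, then 3 h after probe, room temperature; Detection: fluorescence polarization; Medium: Tris buffer with calcium and detergent, pH 7.8.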
Tn6 DDE FP: inhibitors of Tn6 peptide binding to human fibrin DD(E) | inhibition, % at 8.3 µM | P02675 | AID 720509 | Fibrin DD(E) TRITC-Tn6 fluorescence polarization displacement | actives 0.21% (n = 370,000);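 active = inhibition above a per-campaign cutoff: mean of compounds within control limits plus 3 SD, cut at about 15% in these data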;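 note: 0% = median of all compound wells on the plate and 100% = blocking peptide control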
LANA DNA inh: inhibitors of KSHV LANA C-terminal domain DNA binding; actives 0.078% (n = 340,000); inhibition, % at 9 µM; MBP-C-LANA/FAM-LBS DNA binding, fluorescence polarization;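 active = highest replicate inhibition at or above 60% at 9 µM, even if other replicates fall short; inactive = all replicates below 60% inhibition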;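 note: 0% = neutral control wells and 100% = 4 µM acridine orange control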
Keap1-Nrf2 PPI: Keap1-Nrf2 (human) interaction inhibition; Q14145; Keap1 Kelch-Nrf2 peptide fluorescence polarization, 1536-well; inhibition, % at 9.4 µM; actives 0.15% (n = 340,000); in the data active = inhibition above about 12%;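 note: human Keap1 Kelch domain with fluorescein labeled Nrf2 9mer peptide probe; 0% = neutral control wells and 100% = peptide positive control; higher means more block of Keap1 binding to Nrf2 peptide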
Tn7 DDE conf: confirmation of inhibitors of Tn7 binding to human fibrin DD(E) | inhibition, % at 8.3 µM | actives 5% (n = 460) | FP displacement of TRITC-Tn7 peptide from DD(E); 0% set at plate's compound-well median | shares compounds with DDE Tn7 FP inh | AID 720628;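 active = inhibition above the campaign cutoff, the mean of compounds within control limits plus 3 SD, cut at about 14% in these data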;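 note: 100% = median FP of high control wells holding Aha-Tn7 inhibitor peptide; displacers lower polarization since freed probe rises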
DDE Tn7 FP ctr: DD(E)-Tn7 binding inhibition, counter-screen; shares compounds with DDE Tn7 FP inh; fibrin DD(E), TRITC-Tn7 probe displacement, fluorescence polarization; inhibition, % at 8.3 µM; actives 3% (n = 460);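 active = inhibition above the cutoff, the mean of compounds lying between the control bounds plus 3 SD of those compounds, cut at about 17% in these data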;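 note: 0% = median of compound sample wells and 100% = excess unlabeled Aha-Tn7 peptide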
* marks the source's active call; other numbers are inactive results; i = inactive; . = not tested or not shown; + = active, no number.

SMILES | Cardiac RTF inh | cardiac RTF act | DDE Tn7 FP inh | Tn6 DDE FP | LANA DNA inh | Keap1-Nrf2 PPI | Tn7 DDE conf | DDE Tn7 FP ctr
CN(C)c1ccc(C=C2SC(=S)NC2=O)cc1 | -48 | 28 | -11 | 3 | -3 | -11 | . | .
O=C(Nc1cccc(NC(=O)c2ccccc2Cl)c1)c1ccc([N+](=O)[O-])o1 | -1 | -3 | -5 | -5 | 1 | 1 | . | .
O=C(Nc1cccnc1)c1ccc([N+](=O)[O-])cc1Cl | -4 | -2 | 16* | 9 | 0 | -2 | 0 | -6
COc1cc2c3nnc(-c4ccc(F)cc4)c-3cn(Cc3ccc(F)cc3)c2cc1OC | -5 | 0 | -4 | -5 | 24 | 8 | . | .
O=C(c1cccc(NC2=NC3CS(=O)(=O)CC3S2)c1)N1CCN(c2cccc(Cl)c2)CC1 (centres undefined) | -1 | 0 | 17* | 1 | 0 | -2 | 7 | -4
Cn1c(=O)c2[nH]c(-c3ccccc3)c(O)c2n(C)c1=O | -29 | 9 | 17* | 1 | 17 | 11 | 5 | -1
COc1ccc(S(=O)(=O)N2CCOCC2)cc1NC(=O)c1ccc(OC(F)F)cc1 | -11 | -1 | 15* | -5 | -3 | -6 | -7 | -12
Cc1ccc(C2OC34CCCCCC3C(C#N)(C(=N)O4)C2(C#N)C#N)cc1 (centres undefined) | -3 | 6 | -2 | -7 | -2 | -2 | . | .
COc1ccc(-n2c(O)c(/C=N/Nc3nc(C)cc(C)n3)c3ccccc3c2=O)cc1OC | 0 | 2 | -2 | -5 | -1 | -7 | . | .
COC(=O)[C@]12C[C@H](CC(=O)NCc3ccc(C)o3)C(=O)N(Cc3ccc4c(c3)OCO4)C1=C[C@H](C(C)(C)C)O[C@@H]2C | . | . | -2 | -1 | . | . | . | .
Cc1cccc(Cn2cc(COC(=O)Nc3ccc(F)cc3)nn2)c1 | . | . | -7 | -9 | . | . | . | .
COC(=O)C1CN(Cc2cn(CCC3OCCO3)nn2)CCS(=O)(=O)N1Cc1ccc(OC)cc1 (centres undefined) | . | . | -6 | 1 | . | . | . | .
O=c1oc2cc(O)ccc2cc1-c1nc2ccccc2o1 | . | . | 38* | -3 | . | . | 14* | -5
COc1cc(NC(=O)C2CCCN(S(=O)(=O)c3ccc(C)c(C)c3)C2)cc(OC)c1 (centres undefined) | . | . | -10 | 4 | . | . | . | .
CCn1c(=O)cc(SCC(=O)Nc2cccnc2)c2ccccc21 | 1 | -5 | 14* | -2 | -1 | 0 | 2 | -1
Clc1ccc(-n2c(SCc3cccc4ccccc34)nnc2-c2ccco2)cc1 | . | . | 14* | -10 | . | . | 13 | 6
CN(C)S(=O)(=O)N1CCC(Oc2ccc(C(=O)NCc3cnn(C)c3)cc2)CC1 | 3 | 6 | 14* | -1 | 0 | -6 | 7 | 0
Cn1c(=O)c2[nH]c(-c3ccccc3Cl)c(O)c2n(C)c1=O | -17 | 12 | 12 | 5 | 3 | 0 | . | .
O=C(Cn1c(Cc2ccccc2)nc2ccccc21)NCc1ccc2c(c1)OCO2 | -3 | -3 | 15* | -1 | -1 | 0 | 0 | -2
O=C(CSc1nnc(-c2cccnc2)n1-c1ccc(Cl)cc1)c1ccc2ccccc2c1 | . | . | -7 | 1 | . | . | . | .
CCCCn1nnnc1C(c1cc2ccccc2o1)N1CCN(C(=O)OCC)CC1 (centres undefined) | . | . | 0 | 1 | . | . | . | .
C=CS(=O)(=O)N(Cc1nnn(Cc2ccccc2)c1Br)[C@@H](CC(C)C)C(=O)OC | . | . | 3 | -1 | . | . | . | .
Cc1cc(N2CCNC[C@H]2C)ccc1N1C[C@@H](C)O[C@@H](C)C1 | . | . | -7 | 3 | . | . | . | .
CCOc1ccc(/C=N/n2c(SC)nnc(C(C)(C)C)c2=O)cc1 | -1 | -5 | 15* | 0 | -2 | -4 | 0 | 1
C#CCN1CC(N(C)CCOC(=O)c2ccc(OC)c(OC)c2)CS1(=O)=O (centres undefined) | . | . | 4 | -2 | . | . | . | .
SMILES | Cardiac RTF inh | cardiac RTF act | DDE Tn7 FP inh | Tn6 DDE FP | LANA DNA inh | Keap1-Nrf2 PPI | Tn7 DDE conf | DDE Tn7 FP ctr
CC1CCC(NC(=O)c2cc3c(=O)n(C)c4ccccc4c3n2C)CC1 (centres undefined) | -4 | 3 | 14* | 11 | -1 | -4 | 1 | -2
CC(=O)N(C)C[C@@H]1OCc2ccccc2-c2c(n(C)c3ccccc23)C(=O)N([C@@H](C)CO)C[C@@H]1C | . | . | 0 | 0 | . | . | . | .
C=CCN1C(=O)c2cccc3c(Br)ccc(c23)C1=O | -11 | -1 | 2 | 0 | 0 | -1 | . | .
COc1ccc(S(=O)(=O)N2CCOCC2)cc1NC(=O)CCOc1ccc(C(C)(C)C)cc1 | -9 | -16 | 15* | 4 | 0 | -5 | 6 | -3
C[C@H]1c2cccc(O)c2C(O)=C2C(=O)[C@]3(O)C(O)=C(C(N)=O)C(=O)[C@@H](N(C)C)C3[C@@H](O)C21 (some centres undefined) | 8 | 2 | 8 | -7 | -1 | 3 | . | .
CN1CCC(NC(=O)CCc2ccccc2)CC1 | -4 | -1 | 14* | -1 | -1 | -1 | 5 | 2
COCCCNC(=S)NNC(=O)c1ccccn1 | -4 | 7 | 16* | 3 | -1 | 4 | 7 | -4
CC(C)CN1CCC(CN2C(=S)NC[C@@H]2Cc2ccccc2)CC1 | . | . | -7 | 0 | . | . | . | .
CC1(c2ccccc2)NC(=O)N(CC(=O)Nc2ccc(N3CCOCC3)cc2N2CCOCC2)C1=O (centres undefined) | -6 | 2 | 14* | -2 | -1 | -2 | 7 | 5
COc1ccc(C(=O)Nc2cc(Cl)c(Br)cc2C(=O)O)cc1 | . | . | -1 | -9 | . | . | . | .
Cc1ccc(C2(C)NC(=O)N(CC(=O)Nc3ccc(N4CCOCC4)cc3N3CCOCC3)C2=O)cc1 (centres undefined) | -1 | 7 | -2 | 2 | 2 | 1 | . | .
Cc1[nH]c2ccccc2c1CC(=O)Nc1ccc(Nc2cccnc2)c(-c2ccc(OC(F)(F)F)cc2)c1 | . | . | -4 | -10 | . | . | . | .
C#CCNC(=O)C[C@H]1C[C@@]2(C(=O)OC)C(=C[C@H](C3CCCC3)O[C@@H]2C)N(CCc2ccc(OC)c(OC)c2)C1=O | . | . | -6 | -2 | . | . | . | .
C[C@@H]1CN([C@H](C)CO)C(=O)c2cc(NS(=O)(=O)c3ccccc3)ccc2O[C@@H](C)CCCCO[C@@H]1CN(C)Cc1ccc(Cl)c(Cl)c1 | . | . | 0 | 0 | . | . | . | .
C=CCCC(=O)N1CCC(C(=O)NCC2COc3ccccc3O2)CC1 (centres undefined) | . | . | 1 | -5 | . | . | . | .
COc1ccccc1-c1ccc2c(c1)C(C)(Cc1cccc(C#N)c1)C(=O)N2 (centres undefined) | . | . | 16* | -2 | . | . | 4 | -1
Cc1cccc(NC(=O)c2cc(Cl)ccc2[N+](=O)[O-])c1 | 1 | -2 | 14* | 2 | 1 | -3 | 0 | -1
